Assay outcomes as filed in PubChem BioAssay.
rCAG binder: binds r(CAG) RNA repeats; r(CAG) RNA repeat, TO-PRO-1 dye displacement fluorescence; AID 651821; inhibition, % at 3 µM; 1.3% of 370,000 active;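 active = inhibition above the plate cutoff, the mean of all test compounds on that plate plus 3 SD, cut at about 35% in these data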;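 note: 0% = DMSO alone and 100% = 100 µM mitoxantrone as full dye displacement; higher means more dye released from RNA so lower well fluorescence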
NadD block: blocks S. aureus nicotinate mononucleotide adenylyltransferase; purified NadD enzyme, colorimetric absorbance read-out; inhibition, % at 20 µM; 0.78% of 360,000 active; in the data active = inhibition above about 26%
Scp1 inh: blocks human Scp-1 phosphatase activity; inhibition, % at 20 µM; 0.88% of 340,000 active; Q9GZU7; Recombinant Scp1, phosphopeptide, malachite green phosphate absorbance;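 active = inhibition above about 50% at 20 µM, limit read from the data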;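 note: plate controls were DMSO wells with enzyme for no effect and wells lacking enzyme for full effect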
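assay system = SCP-1 phosphatase catalytic domain, residues 76-261 | buffer or medium = 50 mM Tris acetate pH 5.5, 0.005% Tween-20, 10 mM MgCl2 | incubation = enzyme reaction 45 min at room temperature, colour 5 min, stabilisation 30 min | signal = Phosphate-binding colour reagent, absorbance read at 630 nm | measure = % inhibition at 20 µM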
LMPTP block: LMPTP (human) inhibition; P24666; recombinant LMPTP-A, OMFP fluorogenic substrate, fluorescence intensity; inhibition, % at 20 µM; 0.22% of 360,000 active;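 active = compounds that cut the enzyme signal by at least half of the control window in the single-dose screen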;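 note: plate controls were DMSO wells with enzyme plus substrate for no effect and substrate without enzyme for full effect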
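Assay system: LMPTP-A, protein tyrosine phosphatase of low molecular weight / Medium: pH 6.0 Bis-Tris buffer with DTT and Triton X-100 / Schedule: 50 min enzyme reaction at room temperature, protected from light / Measured by: endpoint fluorescence intensity from OMFP dephosphorylation / Read-out basis: % inhibition relative to no-enzyme and uninhibited control wells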
STEP block: blocks human striatal-enriched tyrosine phosphatase; 0.25% of 360,000 active; recombinant STEP, OMFP fluorogenic substrate, fluorescence; inhibition, % at 20 µM;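 active = inhibition at 20 µM, scaled per plate between control wells, above about 37%, limit read from the data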;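 note: 0% = DMSO with enzyme and substrate and 100% = substrate only without enzyme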
Target sequence (P54829 whole entry, looked up): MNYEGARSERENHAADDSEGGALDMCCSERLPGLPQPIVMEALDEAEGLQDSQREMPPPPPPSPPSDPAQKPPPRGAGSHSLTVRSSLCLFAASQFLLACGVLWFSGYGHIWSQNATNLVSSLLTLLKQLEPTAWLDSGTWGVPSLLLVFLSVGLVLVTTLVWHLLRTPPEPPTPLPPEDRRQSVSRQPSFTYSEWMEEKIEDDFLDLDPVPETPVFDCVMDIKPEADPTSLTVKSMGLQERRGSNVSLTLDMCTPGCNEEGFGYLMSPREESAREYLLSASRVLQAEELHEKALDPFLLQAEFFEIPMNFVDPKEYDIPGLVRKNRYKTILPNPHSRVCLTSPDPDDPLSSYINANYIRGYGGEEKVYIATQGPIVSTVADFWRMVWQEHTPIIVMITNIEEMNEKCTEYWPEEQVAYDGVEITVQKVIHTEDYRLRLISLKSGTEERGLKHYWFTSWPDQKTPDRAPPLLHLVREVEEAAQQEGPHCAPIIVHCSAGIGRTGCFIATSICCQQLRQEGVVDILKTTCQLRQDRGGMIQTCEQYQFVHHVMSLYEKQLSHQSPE
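Also added – OMFP at 25 µM · Test system – STEP tyrosine phosphatase · Technique – FITC-channel fluorescence of OMFP product · Schedule – 20 min at room temperature, dark · Evaluation – control-normalized % inhibition with plate pattern correction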
Scp1 confirm: Scp-1 (human) inhibition, single-dose confirmed | shares compounds with Scp1 inh | recombinant SCP-1 catalytic domain, phosphate release, malachite green absorbance | inhibition, % at 20 µM | 61% of 2,500 active;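 note: plate controls were DMSO with enzyme for no effect and buffer wells lacking enzyme for full effect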
Scp-1 MG ctr: counter-screen for Scp-1 inhibitors: colorimetric interference; shares compounds with Scp1 inh; Colorimetric interference counterscreen, malachite green absorbance 630 nm; apparent inhibition (interference), % at 20 µM; 2,500 tested, under 10 active;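 note: compounds added after enzyme reaction finished so only phosphate colour detection is probed; plate controls were DMSO wells with completed Scp-1 reaction for no effect and substrate wells lacking enzyme for full effect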
Scp1 DSF: validation of human Scp-1 inhibitors by thermal shift binding; shares compounds with Scp1 inh; thermal shift relative to vanadate control, % at 40 µM; Recombinant SCP1, Sypro Orange thermal shift Tm; 25% of 1,500 active;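 active = substances whose mean melting-temperature shift, as a percentage of the reference inhibitor's shift, reaches about 5.3%, limit read from the data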;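 note: 0% = Tm of DMSO wells and 100% = Tm with sodium orthovanadate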
STEP conf: confirmation of human STEP phosphatase inhibitors | shares compounds with STEP block | recombinant STEP, OMFP fluorogenic substrate, fluorescence | inhibition, % at 20 µM | 32% of 520 active | AID 623866; call rule not given here;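 note: 0% = enzyme with substrate plus DMSO and 100% = substrate without enzyme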
* = called active by the depositor. Sampled rows, rich in hits. Any-hit rate of the full collection: about 2.6%.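 Rule for the calls, unless noted: active = inhibition of at least 30% at 20 µM; inactive = the rest.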

For CC(C)N1CCCCC(NC(=O)Cc2ccccc2)C1=O (stereo not drawn) the results were rCAG binder 0.
For Cc1c(CC(=O)O)c(=O)oc2c(C)c(OCc3ccc(F)cc3Cl)ccc12 the results were rCAG binder 2, NadD block 24, Scp1 inh 64*, LMPTP block 85*, STEP block 98*, Scp1 confirm 68*, Scp-1 MG ctr -19, Scp1 DSF -26 and STEP conf 62*.
`N#CC1=C(N)Oc2c(ccc3cccnc23)C1c1ccccc1` (stereo not drawn) gave rCAG binder 2, NadD block 8, Scp1 inh -17, LMPTP block 6 and STEP block -3.
For COc1cc(C2C(C#N)=C(N)N(Nc3ccccc3)C3=C2C(=O)CC(C)(C)C3)ccc1OCc1ccccc1 (stereo not drawn) the results were rCAG binder 12, NadD block 20, Scp1 inh -6, LMPTP block 2 and STEP block 4.
`O=Cc1cn(-c2ccccc2)nc1-c1cc2cc(O)ccc2oc1=O` gave rCAG binder 10, NadD block 2, Scp1 inh 64*, LMPTP block 55*, STEP block 60*, Scp1 confirm 53*, Scp-1 MG ctr -10, Scp1 DSF 4 and STEP conf 79*.
`O=C(N/N=C/c1cc(Br)ccc1OC(=O)c1ccc(Br)cc1)c1ccncc1` gave rCAG binder 11, NadD block 25, Scp1 inh -6, LMPTP block 2 and STEP block -1.
`O=C(N/N=C/c1cccc([N+](=O)[O-])c1)c1ccc(Br)cc1` gave rCAG binder -1, NadD block 4, Scp1 inh 98*, LMPTP block 65*, STEP block 73*, Scp1 confirm 86*, Scp-1 MG ctr -8, Scp1 DSF -2 and STEP conf 17*.
Cc1ccc(-c2cccc(C3CC=CC4C3C(=O)N(Cc3ccccc3)C4c3ccc(C(F)(F)F)cc3)c2)cc1 (stereo not drawn) was read as rCAG binder 11, NadD block 20, Scp1 inh -3, LMPTP block 2 and STEP block 7.
Screening O=C(N/N=C/C(Br)=C/c1ccccc1)c1ccc([N+](=O)[O-])cc1 returned rCAG binder 3, NadD block 11, Scp1 inh 97*, LMPTP block 78*, STEP block 88*, Scp1 confirm 84*, Scp-1 MG ctr -12, Scp1 DSF 2 and STEP conf 6.
For COC[C@@H]1CCCN1c1cccc2c1S(=O)(=O)N(C1CC1)CCCO2 the results were rCAG binder 3.
CCCCCC[C@@H](CCCc1ccccc1OC)CN(CCCC)S(C)(=O)=O was read as rCAG binder 2.
Screening Cc1ccccc1OC(C)C(=O)Nc1ccc(S(=O)(=O)Nc2nccs2)cc1 (stereo not drawn) returned rCAG binder 35, NadD block 7, Scp1 inh 10, LMPTP block 1 and STEP block -1.
O=[N+]([O-])c1ccc(O)c(Nc2ncnc3ccccc23)c1 was read as rCAG binder 2, NadD block 5, Scp1 inh 98*, LMPTP block 91*, STEP block 97*, Scp1 confirm 81*, Scp-1 MG ctr -5, Scp1 DSF 3 and STEP conf 36*.
For Cc1cc(C)nc(NS(=O)(=O)c2ccc(N/C=C\C(=O)c3ccc(Cl)cc3)cc2)n1 the results were rCAG binder 23, NadD block 7, Scp1 inh -2, LMPTP block 0 and STEP block 4.
CC(C)(C)c1ccc(S(=O)(=O)N2CCCC2C(=O)N2CCc3ccccc3C2)cc1 (stereo not drawn) was read as rCAG binder 2.
Screening COc1cc(C(=O)Nc2ccc3c(c2)C(=O)c2ccccc2C3=O)cc(OC)c1OC returned rCAG binder 2, NadD block -2, Scp1 inh 88*, LMPTP block 47, STEP block 74*, Scp1 confirm 42*, Scp-1 MG ctr -8, Scp1 DSF 0 and STEP conf 19.
CCc1cc(CNC(=O)c2ccc(OC3CCN(CCc4ccccc4)CC3)cc2)on1 was read as rCAG binder -10, NadD block -7, Scp1 inh 74*, LMPTP block 12, STEP block 92*, Scp1 confirm 65*, Scp-1 MG ctr 5, Scp1 DSF -3 and STEP conf -7.
`Cc1ccc(-n2c(C)nc3oc4ccccc4c(=O)c3c2=O)cc1` gave rCAG binder 20, NadD block 4, Scp1 inh 68*, LMPTP block 61*, STEP block 49*, Scp1 confirm 61*, Scp-1 MG ctr -10, Scp1 DSF 5 and STEP conf 85*.
O=C(N/N=C/c1cc(Br)c(Br)o1)c1cc2ccccc2o1 was read as rCAG binder 13, NadD block 1, Scp1 inh 111*, LMPTP block 45, STEP block 56*, Scp1 confirm 61*, Scp-1 MG ctr -13, Scp1 DSF -10 and STEP conf 3.
NC(=O)c1cc2ccccc2o/c1=N\NC(=O)c1ccccc1O was read as rCAG binder 2, NadD block 7, Scp1 inh 103*, LMPTP block 75*, STEP block 99*, Scp1 confirm 79*, Scp-1 MG ctr -3, Scp1 DSF -12 and STEP conf 90*.
Cc1ccc(NC(=O)CN2CCN(c3nc(-c4ccccc4)cs3)CC2)cc1C was read as rCAG binder 8.
CCCCOc1ccc(S(=O)(=O)NC(=O)C2(C)CCN2C(=O)c2cccc(F)c2)cc1 (stereo not drawn) was read as rCAG binder 27, NadD block 3, LMPTP block -1 and STEP block -1.
For COc1ccc(-n2nc(C(=O)NCC(=O)Nc3ccccn3)c3ccccc3c2=O)cc1Cl the results were rCAG binder -1, NadD block 11, Scp1 inh 63*, LMPTP block 15, STEP block 48*, Scp1 confirm 43*, Scp-1 MG ctr -9, Scp1 DSF -5 and STEP conf 32*.
`Clc1ccc2c(SCC3CO3)c3ccccc3nc2c1` (stereo not drawn) gave rCAG binder 2, NadD block -3, Scp1 inh 101*, LMPTP block 20, STEP block 62*, Scp1 confirm -1, Scp-1 MG ctr -5 and STEP conf 13.
